Article PMC4814305 (The Biochemical journal, 2016)
pIC50, pKi: −log10 of the molar value. Values joined by “and” are separate entries in the source; they are usually repeats but may differ in a detail not shown here. Equal values may be shown once. “Also recorded” adds a separate entry of the source.

Legend:
[1] = molecular target: T1, mitochondrial pyruvate carrier (MPC) (Rattus norvegicus, UniProt P38718+P63031); assay: [1-14C] pyruvate uptake into isolated rat liver mitochondria; format: biochemical
T1 sequence (P63031 1-109): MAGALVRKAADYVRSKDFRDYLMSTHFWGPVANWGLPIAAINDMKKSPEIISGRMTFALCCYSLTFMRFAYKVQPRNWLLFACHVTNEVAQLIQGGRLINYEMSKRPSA
T1 sequence (P38718 1-127): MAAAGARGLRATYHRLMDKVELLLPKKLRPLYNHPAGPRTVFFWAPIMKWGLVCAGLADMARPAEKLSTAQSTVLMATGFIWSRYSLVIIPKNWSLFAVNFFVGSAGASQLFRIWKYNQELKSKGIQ
In short: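 Liver mitochondria from male Wistar rats (~275 g) were isolated by homogenisation, differential and Percoll centrifugation, then held 2 min on ice at 6 mg protein/mL with test compound. Uptake ran in pH 6.8 KCl/MOPS/EGTA buffer with 1 μM rotenone, 60 μM [1-14C]pyruvate and 3H2O at 9°C, stopped at 45 s by rapid sedimentation. Four replicates per concentration, 3 preparations; Ki fitted from % of control, mean ± S.E.M.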

[2] = system: DB-1 human melanoma cells; assay: L-lactate output and intracellular [L-lactate] of DB-1 melanoma cells; format: cell-based; settings: DB-1 cells, 1 h, vs DMSO
[3] = system: uncoupled pyruvate oxidation by isolated rat heart mitochondria; assay: Uncoupled pyruvate oxidation by rat heart mitochondria; format: biochemical
[4] = system: DB-1 xenografts; settings: 100 mg/kg i.p., cited from earlier work
[5] = molecular target: T2, MCT4 (Homo sapiens, UniProt O15427); assay: [U-14C] L-lactate uptake by Xenopus laevis oocytes expressing MCT4; format: cell-based; settings: cooperative inhibition fit
T2 sequence (O15427 1-465): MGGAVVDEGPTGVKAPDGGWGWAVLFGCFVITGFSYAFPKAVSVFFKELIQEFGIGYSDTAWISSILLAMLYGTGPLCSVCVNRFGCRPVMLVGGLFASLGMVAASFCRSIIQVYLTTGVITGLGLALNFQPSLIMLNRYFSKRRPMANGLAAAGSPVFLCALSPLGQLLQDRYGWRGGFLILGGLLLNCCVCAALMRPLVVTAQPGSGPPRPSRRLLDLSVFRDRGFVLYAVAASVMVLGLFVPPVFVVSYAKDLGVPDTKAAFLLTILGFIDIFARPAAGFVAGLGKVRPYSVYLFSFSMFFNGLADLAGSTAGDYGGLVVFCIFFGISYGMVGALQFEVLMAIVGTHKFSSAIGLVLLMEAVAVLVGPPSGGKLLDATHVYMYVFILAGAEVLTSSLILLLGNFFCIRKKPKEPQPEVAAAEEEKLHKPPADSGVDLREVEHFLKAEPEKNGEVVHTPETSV

[6] = molecular target: T3, MCT1 (Rattus norvegicus, UniProt P53987); assay: [U-14C] L-lactate uptake by Xenopus laevis oocytes expressing MCT1; format: cell-based; settings: cooperative inhibition fit
T3 sequence (P53987 1-494): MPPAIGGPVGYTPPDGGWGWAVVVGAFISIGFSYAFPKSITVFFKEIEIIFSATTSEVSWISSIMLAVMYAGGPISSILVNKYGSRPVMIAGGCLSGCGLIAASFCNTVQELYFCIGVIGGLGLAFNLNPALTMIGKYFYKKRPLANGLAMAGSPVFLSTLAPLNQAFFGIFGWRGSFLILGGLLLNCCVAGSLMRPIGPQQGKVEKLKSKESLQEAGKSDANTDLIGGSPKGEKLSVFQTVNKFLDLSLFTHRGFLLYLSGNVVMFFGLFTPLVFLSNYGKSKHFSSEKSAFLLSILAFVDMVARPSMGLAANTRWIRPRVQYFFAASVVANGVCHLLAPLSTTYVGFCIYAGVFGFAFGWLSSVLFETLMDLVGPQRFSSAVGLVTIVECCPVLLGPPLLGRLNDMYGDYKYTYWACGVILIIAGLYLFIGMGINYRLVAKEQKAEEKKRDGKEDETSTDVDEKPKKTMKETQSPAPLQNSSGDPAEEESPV

[7] = molecular target: T4, MCT2 (Rattus norvegicus, UniProt Q63344); assay: [U-14C] L-lactate uptake by Xenopus laevis oocytes expressing MCT2; format: cell-based; settings: cooperative inhibition fit
T4 sequence (Q63344 1-489): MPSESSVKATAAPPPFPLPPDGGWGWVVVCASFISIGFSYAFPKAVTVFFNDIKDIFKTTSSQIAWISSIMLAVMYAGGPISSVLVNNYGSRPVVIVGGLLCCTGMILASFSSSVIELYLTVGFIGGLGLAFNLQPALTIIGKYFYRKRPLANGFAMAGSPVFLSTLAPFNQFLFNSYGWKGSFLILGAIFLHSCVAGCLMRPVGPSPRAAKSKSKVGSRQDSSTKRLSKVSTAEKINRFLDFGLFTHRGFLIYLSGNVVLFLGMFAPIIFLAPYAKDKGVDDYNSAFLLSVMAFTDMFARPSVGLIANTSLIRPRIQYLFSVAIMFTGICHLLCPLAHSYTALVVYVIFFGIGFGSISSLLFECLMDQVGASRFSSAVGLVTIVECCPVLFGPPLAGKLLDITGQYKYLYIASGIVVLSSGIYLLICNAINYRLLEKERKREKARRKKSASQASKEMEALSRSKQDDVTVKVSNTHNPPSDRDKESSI
T4 sequence (O88775 34-328 partner): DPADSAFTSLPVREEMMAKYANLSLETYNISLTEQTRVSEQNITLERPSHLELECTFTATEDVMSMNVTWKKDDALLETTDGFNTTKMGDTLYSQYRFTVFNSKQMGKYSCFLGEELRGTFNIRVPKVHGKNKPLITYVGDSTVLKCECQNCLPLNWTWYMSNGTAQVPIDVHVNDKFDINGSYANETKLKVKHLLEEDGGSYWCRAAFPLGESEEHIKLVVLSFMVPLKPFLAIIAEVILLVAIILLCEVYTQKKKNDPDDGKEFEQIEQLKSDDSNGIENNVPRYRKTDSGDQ

Question: With N#CC(=Cc1ccc(O)cc1)C(=O)O [CHC, α-cyano-4-hydroxycinnamate] as the compound, how does the “inhibition of mitochondrial pyruvate carrier (pyruvate uptake)” value ([1]; rat liver mitochondria, 10 μM inhibitor) read?
Answer: The value was > 90%.

Question: With O=C(O)c1nn(Cc2ccc(Cl)cc2Cl)c2ccccc12 [LND, Lonidamine] as the compound, how does the pKi [1] read?
Answer: Its pKi is 5.60.

Question: What about the “increase of intracellular [L-lactate]” value ([2]; 40 μM LND) of the same compound?
Answer: The value was “two-fold”.

Question: And the L-lactate output ([2]; 40 μM and 150 μM LND)?
Answer: Its L-lactate output is “decrease in L-lactate output”.

Question: And the L-lactate output ([2]; 150 μM LND)?
Answer: The L-lactate output was “decreased L-lactate output; also recorded: L-lactate output decreased”.

Question: And the “increase of intracellular [L-lactate]” value ([2]; 150 μM LND)?
Answer: Its value is “> five-fold; also recorded: eight-fold”.

Question: And the L-lactate output ([2]; 1–10 μM LND)?
Answer: Its L-lactate output is “increased L-lactate output”.

Question: What about the “intracellular [L-lactate]” value ([2]; 1–10 μM LND) of the same compound?
Answer: Its value is “without a detectable increase”.

Question: What about the “effect on uncoupled pyruvate oxidation” value ([3]; 30°C, 2 μM LND) of the same compound?
Answer: Its value is “without effect”.

Question: And the “inhibition of uncoupled pyruvate oxidation” value ([3]; 30°C, 3 μM LND)?
Answer: The value was ~ 15%.

Question: What about the “inhibition of uncoupled pyruvate oxidation” value ([3]; 30°C, 10 μM LND) of the same compound?
Answer: The value was ~70%.

Question: And the pIC50 ([3]; read-out: IC50 for inhibition of uncoupled pyruvate oxidation, 30°C, pyruvate + malate, FCCP)?
Answer: The pIC50 was ~5.15 and ~5.12.

Question: And the “tumour pHi after LND treatment” value ([4]; DB-1 xenografts in mice, within about 40 min, from 6.9 ± 0.1)?
Answer: Its value is 6.3 ± 0.1.

Question: And the “decrease in the tumour NTP/Pi ratio” value ([4]; DB-1 xenografts in mice, within about 3 hr)?
Answer: Its value is 66.8 ± 5.7%.

Question: And the “decrease in extracellular pH of the tumour” value ([4]; DB-1 xenografts in mice)?
Answer: The value was ~ 0.2 pH units.

Question: And the “rise in tumour [L-lactate]” value ([4]; DB-1 xenografts in mice)?
Answer: The value was “three-fold”.

Question: What about the “change in pHi of liver” value ([4]; mice, 20 min post-injection) of the same compound?
Answer: The value was “only a slight transient change”.

Question: What about the “change in NTP/Pi of the liver” value ([4]; mice, 40 min post-injection) of the same compound?
Answer: Its value is “only a transient small decrease”.

Question: And the “change in NTP/Pi ratio of muscle and brain” value ([4]; mice)?
Answer: Its value is “no change”.

Question: And the “change in pHi of normal muscle or brain” value ([4]; mice)?
Answer: The value was “No significant change”.

Question: And the “Hill coefficient of inhibition of MCT4” value [5]?
Answer: The value was 1.65–1.85 and 1.84 ± 0.19.

Question: What about the “Hill coefficient of inhibition of MCT1” value [6] of the same compound?
Answer: The value was 1.65–1.85 and 1.65 ± 0.23.

Question: And the “Hill coefficient of inhibition of MCT2” value [7]?
Answer: The value was 1.86 ± 0.34.
